For 38 sequences, Tm and folding enthalpy results are on record in the array DNA melting data of Ke et al. (doi:10.1101/2024.01.08.574731).

Data set [1] is described as follows: melting temperature; fluorescence melt of hairpins on a sequencing array, two-state fit, raised by 9.35 °C to match UV melts. To be noted: sodium 0.088 M. Put shortly: (§1)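 With Cy3 and quencher oligos annealed, library hairpins on a sequenced MiSeq flow cell were imaged for Cy3 fluorescence in 50 mM Na-HEPES pH 8.0, 25 mM NaCl, in 2.5 °C steps up to 60 °C. Melting temperature and folding enthalpy were derived from bootstrapped two-state fits of signals normalised to pre-quench Cy3 and to control constructs. Four replicates were combined by inverse variance, with fitted temperatures raised by 9.35 °C to match UV melts.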

The nature of data set [2]: folding enthalpy; higher = less favourable; fluorescence melt of hairpins on a sequencing array, two-state fit. To be noted: sodium 0.088 M. Put shortly: as §1

Regarding GATCTCGCGTGAGATC ((((((....)))))), in data set [1], the Tm was determined as 53.8 °C. Besides, in data set [2], the folding enthalpy was -145 kJ/mol.

Turning to GATCTCGGAAACGAGGTC ((.((((....)))).)), in data set [1], the Tm turned out to be 50.2 °C. Also, the folding enthalpy in data set [2] was -213 kJ/mol.

In the case of GATCTCGGCAGAGATC ((((((....)))))), the Tm in data set [1] was determined as 68.1 °C. Moreover, the folding enthalpy in data set [2] was -176 kJ/mol.

For the sequence GATCTCGGCTGAGATC ((((((....)))))), the Tm in data set [1] came out at 56.5 °C. Besides, in data set [2], the folding enthalpy is -186 kJ/mol.

Turning to GATCTCGGTTGAGATC ((((((....)))))), the Tm in data set [1] came to 53.5 °C. In data set [2], the folding enthalpy was -128 kJ/mol.

With GATCTCGTAGGAGATC ((((((....)))))), the Tm in data set [1] was 56.6 °C. Further, in data set [2], the folding enthalpy is -142 kJ/mol.

On to GATCTCGTCTGAGATC ((((((....)))))), for which, in data set [1], the Tm is 55.3 °C. The folding enthalpy in data set [2] is -175 kJ/mol.

Regarding GATCTCTAACGAGATC ((((((....)))))), the Tm in data set [1] worked out at 49.4 °C. Further, the folding enthalpy in data set [2] was -140 kJ/mol.

In the case of GATCTCTATGGAGATC ((((((....)))))), the Tm in data set [1] worked out at 54.9 °C. Also, the folding enthalpy in data set [2] was -179 kJ/mol.

For the sequence GATCTCTCAAGAGATC ((((((....)))))), the Tm in data set [1] came to 53.7 °C. In addition, in data set [2], the folding enthalpy is -171 kJ/mol.

Regarding GATCTCTCACGAGATC ((((((....)))))), the Tm in data set [1] worked out at 51.6 °C. Moreover, the folding enthalpy in data set [2] was -156 kJ/mol.

Turning to GATCTCTCCAGAGATC ((((((....)))))), the Tm in data set [1] turned out to be 56.7 °C. For the same sequence, in data set [2], the folding enthalpy was -168 kJ/mol.

For the sequence GATCTCTCCGAGATC ((((((...)))))), in data set [1], the Tm worked out at 56.7 °C. The folding enthalpy in data set [2] was -170 kJ/mol.

Regarding GATCTCTCGCGAGATC ((((((....)))))), the Tm in data set [1] was 51.4 °C. In addition, the folding enthalpy in data set [2] was -177 kJ/mol.

With GATCTCTCGGGAGATC ((((((....)))))), the Tm in data set [1] was 53.5 °C. Further, the folding enthalpy in data set [2] is -160 kJ/mol.

In the case of GATCTCTGCCGAGATC ((((((....)))))), the Tm in data set [1] was 51.3 °C. Further, the folding enthalpy in data set [2] was -159 kJ/mol.

As to GATCTCTTACGAGATC ((((((....)))))), the Tm in data set [1] worked out at 52.2 °C. Moreover, the folding enthalpy in data set [2] is -187 kJ/mol.

As for GATCTCTTCAGAGATC ((((((....)))))), the Tm in data set [1] came out at 60.1 °C. Besides, the folding enthalpy in data set [2] is -171 kJ/mol.

As to GATCTCTTGGAGATC ((((((...)))))), the Tm in data set [1] is 54.4 °C. Also, the folding enthalpy in data set [2] was -158 kJ/mol.

On to GATCTGAAAACAGATC ((((((....)))))), for which the Tm in data set [1] was found to be 42.8 °C. Moreover, in data set [2], the folding enthalpy is -115 kJ/mol.

As for GATCTGAAACCAGATC ((((((....)))))), in data set [1], the Tm is 43 °C. In data set [2], the folding enthalpy is -124 kJ/mol.

Take GATCTGAACCAGATC ((((((...)))))): in data set [1], the Tm turned out to be 46 °C. Also, the folding enthalpy in data set [2] is -145 kJ/mol.

As for GATCTGAACTCAGATC ((((((....)))))), the Tm in data set [1] is 48 °C. Moreover, the folding enthalpy in data set [2] was -162 kJ/mol.

For the sequence GATCTGAAGACAGATC ((((((....)))))), the Tm in data set [1] was 44.8 °C. In data set [2], the folding enthalpy was -116 kJ/mol.

For GATCTGAATGCAGATC ((((((....)))))), in data set [1], the Tm stood at 47.3 °C. Further, the folding enthalpy in data set [2] was -129 kJ/mol.

As to GATCTGACACCAGATC ((((((....)))))), the Tm in data set [1] was 46.1 °C. For the same sequence, in data set [2], the folding enthalpy is -145 kJ/mol.

Take GATCTGACGACAGATC ((((((....)))))): the Tm in data set [1] turned out to be 48.5 °C. Further, the folding enthalpy in data set [2] is -146 kJ/mol.

Take GATCTGAGAACAGATC ((((((....)))))): the Tm in data set [1] stood at 45.1 °C. The folding enthalpy in data set [2] was -115 kJ/mol.

On to GATCTGAGCCCAGATC ((((((....)))))), for which, in data set [1], the Tm stood at 47.3 °C. Moreover, the folding enthalpy in data set [2] is -124 kJ/mol.

As for GATCTGAGGTCAGATC ((((((....)))))), the Tm in data set [1] came out at 49.4 °C. For the same sequence, in data set [2], the folding enthalpy was -170 kJ/mol.

Regarding GATCTGAGTTCAGATC ((((((....)))))), the Tm in data set [1] turned out to be 49.9 °C. Also, the folding enthalpy in data set [2] is -183 kJ/mol.

Take GATCTGATGACAGATC ((((((....)))))): the Tm in data set [1] stood at 48.8 °C. In data set [2], the folding enthalpy was -145 kJ/mol.

On to GATCTGATGGCAGATC ((((((....)))))), for which the Tm in data set [1] stood at 47.7 °C. In data set [2], the folding enthalpy is -153 kJ/mol.

As for GATCTGCAATCAGATC ((((((....)))))), the Tm in data set [1] was found to be 47.2 °C. Besides, the folding enthalpy in data set [2] is -154 kJ/mol.

GATCTGCACCCAGATC ((((((....)))))): in data set [1], the Tm was determined as 47.8 °C. Further, the folding enthalpy in data set [2] was -140 kJ/mol.

In the case of GATCTGCACTCAGATC ((((((....)))))), in data set [1], the Tm was 48.9 °C. For the same sequence, the folding enthalpy in data set [2] is -143 kJ/mol.

GATCTGCAGCCAGATC ((((((....)))))): the Tm in data set [1] was determined as 48.9 °C. Moreover, the folding enthalpy in data set [2] was -137 kJ/mol.

For the sequence GATCTGCCAGCAGATC ((((((....)))))), the Tm in data set [1] was found to be 57.7 °C. Moreover, the folding enthalpy in data set [2] was -162 kJ/mol.
